ChEMBL document CHEMBL3085625, “Synthesis, biological evaluation and molecular modeling studies of some novel thiazolidinediones with triazole ring” (Eur J Med Chem, 2013)
Converted amounts (≈) assume the structure as drawn.

Legend:
MCF7 = assay: Cytotoxicity against human MCF7 cells after 24 hrs by MTT assay; format: functional, cell-based; details: MCF7, 24 h
How it was run: (§1)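 MTT read-out: viable-cell mitochondrial dehydrogenase reduces tetrazolium to formazan, which is dissolved in DMSO and read at 570 nm. IC50 reported in μg/ml. Doxorubicin serves as positive control.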

[1] = Inhibition of alpha-glucosidase (unknown origin) using p-nitrophenyl-alpha-D-glucopyranoside as substrate assessed as p-nitrophenol formation incubated for 5 mins prior to substrate addition measured after 5 mins by spectrophotometry
How it was run: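 Test samples (5 mg/mL DMSO stock) in 100 mM phosphate buffer pH 6.8 preincubated 5 min with yeast α-glucosidase (0.76 U/mL) or crude rat intestinal enzyme (supernatant of sonicated acetone powder in saline, centrifuged). Then 5 mM p-nitrophenyl-α-D-glucopyranoside added; p-nitrophenol read at 405 nm after 5 min. Sample blanks without substrate; DMSO controls. Inhibition = (1−B/A)×100. Triplicate; IC50 by regression of mean inhibition.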

[2] = Cytotoxicity against human IMR32 cells after 24 hrs by MTT assay; format: functional, cell-based; details: IMR-32, 24 h; how it was run: as §1
HepG2 = assay: Cytotoxicity against human HepG2 cells after 24 hrs by MTT assay; format: functional, cell-based; details: HepG2, 24 h; how it was run: as §1

Row | SMILES | IC50 [1] [µg/mL] | IC50 (MCF7) [µg/mL] | IC50 [2] [µg/mL] | IC50 (HepG2) [µg/mL]
1 | O=C1S/C(=C\c2ccc3c(c2)OCO3)C(=O)N1Cc1cn(-c2ccccc2[N+](=O)[O-])nn1 | 0.1 (≈ 0.222 µM) | > 100 | > 100 | > 100
2 | O=C1S/C(=C\c2ccc3c(c2)OCO3)C(=O)N1Cc1cn(-c2ccc(F)c(F)c2)nn1 | > 100 | > 100 | > 100 | > 100
3 | C[C@H]1O[C@H](O[C@H]2[C@H](O)[C@@H](O)[C@@H](O[C@H]3[C@H](O)[C@@H](O)C(O)O[C@@H]3CO)O[C@@H]2CO)[C@H](O)[C@@H](O)[C@@H]1N[C@H]1C=C(CO)[C@@H](O)[C@H](O)[C@H]1O (some centres not stated) [ACARBOSE] | 12.5 (≈ 19.4 µM) |  |  | 
4 | CC(C)c1ccc(-n2cc(CN3C(=O)S/C(=C\c4ccc5c(c4)OCO5)C3=O)nn2)cc1 | 0.3 (≈ 0.669 µM) | 78 (≈ 174 µM) | 97.5 (≈ 217 µM) | 66 (≈ 147 µM)
5 | COc1ccc(C)cc1-n1cc(CN2C(=O)S/C(=C\c3ccc4c(c3)OCO4)C2=O)nn1 | > 100 | 34 (≈ 75.5 µM) | 52.6 (≈ 117 µM) | 45 (≈ 99.9 µM)
6 | COc1cccc2c1C(=O)c1c(O)c3c(c(O)c1C2=O)C[C@@](O)(C(=O)CO)C[C@@H]3O[C@H]1C[C@H](N)[C@H](O)[C@H](C)O1 [DOXORUBICIN] |  |  | 0.8 (≈ 1.47 µM) | 0.6 (≈ 1.1 µM)

Continued, in another order:

Row | IC50 [1] [µg/mL] | SMILES | IC50 (MCF7) [µg/mL] | IC50 [2] [µg/mL] | IC50 (HepG2) [µg/mL]
7 | 75.5 (≈ 180 µM) | Cc1ccc(-n2cc(CN3C(=O)S/C(=C\c4ccc5c(c4)OCO5)C3=O)nn2)cc1 | > 100 | > 100 | > 100
8 | 0.3 (≈ 0.69 µM) | O=C1S/C(=C\c2ccc3c(c2)OCO3)C(=O)N1Cc1cn(CCc2ccccc2)nn1 | 30 (≈ 69 µM) | 52.6 (≈ 121 µM) | 31 (≈ 71.4 µM)
9 | > 100 | O=C1S/C(=C\c2ccc3c(c2)OCO3)C(=O)N1Cc1cn(-c2ccc(F)cc2)nn1 | 96.2 (≈ 227 µM) | > 100 | > 100
10 | > 100 | CCCCCCn1cc(CN2C(=O)S/C(=C\c3ccc4c(c3)OCO4)C2=O)nn1 | 43 (≈ 104 µM) | 77.6 (≈ 187 µM) | 67 (≈ 162 µM)
11 | 40 (≈ 90.7 µM) | O=C1S/C(=C\c2ccc3c(c2)OCO3)C(=O)N1Cc1cn(-c2ccccc2Cl)nn1 | 87 (≈ 197 µM) | > 100 | > 100
12 | > 100 | O=C1S/C(=C\c2ccc3c(c2)OCO3)C(=O)N1Cc1cn(-c2ccc(Cl)c(F)c2)nn1 | > 100 | > 100 | > 100
13 | 33.6 (≈ 76.2 µM) | O=C1S/C(=C\c2ccc3c(c2)OCO3)C(=O)N1Cc1cn(-c2ccc(Cl)cc2)nn1 | > 100 | > 100 | > 100
